ChEMBL document CHEMBL3272149, “Synthesis and antibacterial activity of some derivatives of tolypomycinone. Relationship between structure and activity in ansamycins” (J Med Chem, 1977)
≈ marks a conversion by molar mass, not a printed value.

What was measured:
Format in all cases: functional
Klebsiella pneumoniae = test: Antibacterial activity against Klebsiella pneumoniae Ottaviani assessed as inhibition of visible growth after 24 hrs by serial dilution method
Staphylococcus aureus = test: Antibacterial activity against Staphylococcus aureus 209 P(FDA) assessed as inhibition of visible growth after 24 hrs by serial dilution method
[1] = test system: Salmonella enterica subsp. enterica serovar Paratyphi B; test: Antibacterial activity against Salmonella paratyphi B 0248 K assessed as inhibition of visible growth after 24 hrs by serial dilution method
How it was run: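 Broth tube serial dilution in Brain Heart Infusion medium; inoculum 10^6 cells/mL; incubation 24 h at 35 °C; MIC taken as the lowest antibiotic concentration that prevented visible growth.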

Escherichia coli = test: Antibacterial activity against Escherichia coli MC/35 assessed as inhibition of visible growth after 24 hrs by serial dilution method; details: MC/35, 24 h

Row | SMILES | MIC (Klebsiella pneumoniae) [µg/mL] | MIC (Staphylococcus aureus) [µg/mL] | MIC [1] [µg/mL] | MIC (Escherichia coli) [µg/mL]
1 | CO[C@H]1/C=C/O[C@@]2(C)Oc3c(C)c(O)c4c(c3C2=O)C(=O)C(NCc2ccsc2)=C(NC(=O)/C(C)=C\C(=O)[C@@H]2C[C@@H]2[C@H](O)[C@@H](C)[C@@H](O)[C@@H](C)[C@H](OC(C)=O)[C@@H]1C)C4=O | 100 (≈ 122 µM) | < 0.005 | 12 (≈ 14.6 µM) | 12 (≈ 14.6 µM)
2 | CO[C@H]1/C=C/O[C@@]2(C)Oc3c(C)c(O)c4c(c3C2=O)C(=O)C(NC2CCCCC2)=C(NC(=O)/C(C)=C\C(=O)[C@@H]2C[C@@H]2[C@H](O)[C@@H](C)[C@@H](O)[C@@H](C)[C@H](OC(C)=O)[C@@H]1C)C4=O | – | 0.25 (≈ 0.31 µM) | – | –
3 | CO[C@H]1/C=C/O[C@@]2(C)Oc3c(C)c(O)c4c(O)c(c(/C=N/N5CCN(C)CC5)c(O)c4c3C2=O)NC(=O)/C(C)=C\C=C\[C@H](C)[C@H](O)[C@@H](C)[C@@H](O)[C@@H](C)[C@H](OC(C)=O)[C@@H]1C [RIFAMPIN] | 25 (≈ 30.4 µM) | 0.025 (≈ 0.0304 µM) | 12 (≈ 14.6 µM) | 6 (≈ 7.29 µM)
4 | CO[C@H]1/C=C/O[C@@]2(C)Oc3c(C)c(O)c4c(c3C2=O)C(=O)C(NCc2ccn(C)c2)=C(NC(=O)/C(C)=C\C(=O)[C@@H]2C[C@@H]2[C@H](O)[C@@H](C)[C@@H](O)[C@@H](C)[C@H](OC(C)=O)[C@@H]1C)C4=O | 12 (≈ 14.7 µM) | 0.005 (≈ 0.00611 µM) | 12 (≈ 14.7 µM) | 12 (≈ 14.7 µM)
5 | CO[C@H]1/C=C/O[C@@]2(C)Oc3c(C)c(O)c4c(c3C2=O)C(=O)C(NCCc2ccc(O)cc2)=C(NC(=O)/C(C)=C\C(=O)[C@@H]2C[C@@H]2[C@H](O)[C@@H](C)[C@@H](O)[C@@H](C)[C@H](OC(C)=O)[C@@H]1C)C4=O | > 100 | < 0.005 | > 50 | > 100
6 | CO[C@H]1/C=C/O[C@@]2(C)Oc3c(C)c(O)c4c(O)c(cc(O)c4c3C2=O)NC(=O)/C(C)=C\C=C\[C@H](C)[C@H](O)[C@@H](C)[C@@H](O)[C@@H](C)[C@H](OC(C)=O)[C@@H]1C [RIFAMYCIN] | 100 (≈ 143 µM) | < 0.005 | 100 (≈ 143 µM) | 100 (≈ 143 µM)
7 | CO[C@H]1/C=C/O[C@@]2(C)Oc3c(C)c(O)c4c(c3C2=O)C(=O)C(NCCCN2CCN(C)CC2)=C(NC(=O)/C(C)=C\C(=O)[C@@H]2C[C@@H]2[C@H](O)[C@@H](C)[C@@H](O)[C@@H](C)[C@H](OC(C)=O)[C@@H]1C)C4=O | 25 (≈ 28.9 µM) | 0.025 (≈ 0.0289 µM) | 3 (≈ 3.47 µM) | 12 (≈ 13.9 µM)
8 | CO[C@H]1/C=C/O[C@@]2(C)Oc3c(C)c(O)c4c(c3C2=O)C(=O)C(NCCc2ccccn2)=C(NC(=O)/C(C)=C\C(=O)[C@@H]2C[C@@H]2[C@H](O)[C@@H](C)[C@@H](O)[C@@H](C)[C@H](OC(C)=O)[C@@H]1C)C4=O | 25 (≈ 30.1 µM) | < 0.005 | 12 (≈ 14.5 µM) | 6 (≈ 7.23 µM)
9 | CO[C@H]1/C=C/O[C@@]2(C)Oc3c(C)c(O)c4c(c3C2=O)C(=O)C(NCCCN(C)C)=C(NC(=O)/C(C)=C\C(=O)[C@@H]2C[C@@H]2[C@H](O)[C@@H](C)[C@@H](O)[C@@H](C)[C@H](OC(C)=O)[C@@H]1C)C4=O | 50 (≈ 61.7 µM) | 0.025 (≈ 0.0309 µM) | 12 (≈ 14.8 µM) | 12 (≈ 14.8 µM)
10 | COC(CCNC1=C2NC(=O)/C(C)=C\C(=O)[C@@H]3C[C@@H]3[C@H](O)[C@@H](C)[C@@H](O)[C@@H](C)[C@H](OC(C)=O)[C@H](C)[C@@H](OC)/C=C/O[C@@]3(C)Oc4c(C)c(O)c(c(c4C3=O)C1=O)C2=O)OC | 50 (≈ 60.5 µM) | 0.005 (≈ 0.00605 µM) | 25 (≈ 30.2 µM) | 25 (≈ 30.2 µM)
11 | COc1cc(CNC2=C3NC(=O)/C(C)=C\C(=O)[C@@H]4C[C@@H]4[C@H](O)[C@@H](C)[C@@H](O)[C@@H](C)[C@H](OC(C)=O)[C@H](C)[C@@H](OC)/C=C/O[C@@]4(C)Oc5c(C)c(O)c(c(c5C4=O)C2=O)C3=O)ccc1O | 100 (≈ 116 µM) | < 0.005 | 100 (≈ 116 µM) | 100 (≈ 116 µM)
12 | CO[C@H]1/C=C/O[C@@]2(C)Oc3c(C)c(O)c4c(c3C2=O)C(=O)C(NCCN(C)C)=C(NC(=O)/C(C)=C\C(=O)[C@@H]2C[C@@H]2[C@H](O)[C@@H](C)[C@@H](O)[C@@H](C)[C@H](OC(C)=O)[C@@H]1C)C4=O | 25 (≈ 31.4 µM) | < 0.005 | 12 (≈ 15.1 µM) | 6 (≈ 7.54 µM)
13 | CO[C@H]1/C=C/O[C@@]2(C)Oc3c(C)c(O)c4c(c3C2=O)C(=O)C(NCc2cccnc2)=C(NC(=O)/C(C)=C\C(=O)[C@@H]2C[C@@H]2[C@H](O)[C@@H](C)[C@@H](O)[C@@H](C)[C@H](OC(C)=O)[C@@H]1C)C4=O | 25 (≈ 30.6 µM) | < 0.005 | 12 (≈ 14.7 µM) | 6 (≈ 7.35 µM)
14 | CO[C@H]1/C=C/O[C@@]2(C)Oc3c(C)c(O)c4c(c3C2=O)C(=O)C(N(C)C)=C(NC(=O)/C(C)=C\C(=O)[C@@H]2C[C@@H]2[C@H](O)[C@@H](C)[C@@H](O)[C@@H](C)[C@H](OC(C)=O)[C@@H]1C)C4=O | 100 (≈ 133 µM) | 0.025 (≈ 0.0332 µM) | 100 (≈ 133 µM) | 50 (≈ 66.4 µM)
